Screening data: PubChem, several laboratories
Insulin prom up = insulin promoter activators in MIN6 cells, imaging, high-content screening, mouse beta cells; MIN6 insulin promoter-GFP reporter; active compounds read high; z-score at 5 µM; hit rate 0.3% among 190,000; AID 1625, 2009;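 active = z-score above 3 at 5 µM with at least 500 cells counted in the well; inconclusive = wells under 500 cells, flagged as cytotoxic or low count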
Insulin prom inh = inhibitors of insulin promoter-driven GFP, primary screen, imaging, TRM-6 cells (human fetal islet line), eGFP reporter, cell count; reporter expression induced with tamoxifen; inhibition, % at 2 µM; hit rate 0.9% among 130,000; AID 1273, 2008;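 active = inhibition above the mean plus 3 SD, with well images judged a real hit on visual review, cut at about 60% in these data, passing the limit was not always enough; inconclusive = inhibition over the cutoff but images rejected on review; inactive = inhibition not above the cutoff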
PKD1 kinase inh = inhibitors of human PKD1 kinase, biochemical, fluorescence polarization; Serine/threonine-protein kinase D1 (Homo sapiens), Q15139; AID 797, 2007; PKD1 kinase fluorescence polarization assay; hit rate 0.056% among 200,000; inhibition, % (no concentration beside the values); in the data active = inhibition above about 50%
Target sequence (Q15139 whole entry, looked up): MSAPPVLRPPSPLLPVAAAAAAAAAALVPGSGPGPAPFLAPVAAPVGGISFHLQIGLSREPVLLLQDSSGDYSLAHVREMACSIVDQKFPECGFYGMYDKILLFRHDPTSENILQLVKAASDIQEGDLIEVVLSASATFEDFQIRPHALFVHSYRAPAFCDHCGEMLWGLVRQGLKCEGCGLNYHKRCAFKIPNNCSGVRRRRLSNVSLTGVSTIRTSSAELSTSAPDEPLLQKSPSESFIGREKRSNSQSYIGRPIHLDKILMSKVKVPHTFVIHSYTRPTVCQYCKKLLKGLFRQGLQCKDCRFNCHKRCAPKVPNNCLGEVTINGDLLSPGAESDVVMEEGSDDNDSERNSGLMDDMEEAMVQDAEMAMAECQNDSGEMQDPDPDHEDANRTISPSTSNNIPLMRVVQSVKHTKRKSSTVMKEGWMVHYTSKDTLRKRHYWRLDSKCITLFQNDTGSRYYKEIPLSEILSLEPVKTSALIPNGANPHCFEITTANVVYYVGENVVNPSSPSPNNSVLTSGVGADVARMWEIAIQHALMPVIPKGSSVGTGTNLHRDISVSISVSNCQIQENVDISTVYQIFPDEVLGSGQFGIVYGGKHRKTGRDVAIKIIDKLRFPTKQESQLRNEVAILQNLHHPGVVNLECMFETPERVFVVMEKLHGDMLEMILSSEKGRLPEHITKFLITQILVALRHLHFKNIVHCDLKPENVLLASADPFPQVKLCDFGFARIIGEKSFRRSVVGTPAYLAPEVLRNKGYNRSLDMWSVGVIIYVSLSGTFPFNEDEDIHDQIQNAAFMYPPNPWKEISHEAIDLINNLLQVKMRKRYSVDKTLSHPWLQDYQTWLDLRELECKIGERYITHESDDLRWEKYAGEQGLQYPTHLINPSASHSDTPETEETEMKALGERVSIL
RBBP9 inh = human RBBP9 inhibitors, primary screen, biochemical, fluorescence polarization, FP-Rh probe, HTS; Serine hydrolase RBBP9 (Homo sapiens), O75884; recombinant RBBP9; inhibition, % at 7.94 µM; hit rate 0.2% among 220,000;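 active = inhibition above the campaign mean of all tested compounds plus 3 SD, cut at about 14% in these data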
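System: RBBP9 protein / Quantity: 2.5 µM RBBP9 dispensing solution, before mixing / Also added: Serine-hydrolase probe FP-Rh, 375 nM pre-mixing / Dosing: 7.94 µM single dose, 0.794% DMSO / Timing: enzyme-compound preincubation 30 min, then probe labeling 45 min, 25 °C / Signal: FP readout at 525/598 nm / Controls: DMSO-treated enzyme wells and wells lacking RBBP9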
Autophagy mod = autophagy modulators in MEF cells, primary screen, imaging, high-content, MEF GFP-LC3 | MEF GFP-LC3 puncta imaging; test concentration mostly 10 µM | calls only at 10 µM (by protocol) | hit rate 0.98% among 190,000 | AID 463193, 2010;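 active = percentage of spot-positive cells more than 3 SD above its plate mean, without a fluorescence outlier flag or 80% toxicity; inconclusive = no clear call, values can overlap the other calls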
Arbovirus inh = antivirals against arbovirus infection, primary screen, cell-based, full library, 10K replicate subset | arbovirus infection cell-based antiviral screen | inhibition, % at 10 µM | hit rate 0.37% among 200,000 | AID 1251, 2008; in the data active = inhibition above about 30%
Numbers stand for hits; n = inactive; u = inconclusive; x = no result shown; + = active, no number. Only some compounds are listed: those with a hit (about 2.1% of all), similar ones and a draw of the others.

SMILES	Insulin prom up	Insulin prom inh	PKD1 kinase inh	RBBP9 inh	Autophagy mod	Arbovirus inh
COc1ccc(CNC(=O)C2CC(c3cccc(OC)c3)=NO2)cc1 (stereo not given)	n	73	n	n	n	n
O=c1c(-c2ccccc2)c[nH]n1-c1cccc([N+](=O)[O-])c1	n	n	n	n	n	35.0
CCOC(=O)C(C(=O)OCC)C1CCS(=O)(=O)C1 (stereo not given)	n	n	n	n	+	n
CCS(=O)(=O)N1Cc2ccccc2CC1C(=O)Nc1ncc(C)s1 (stereo not given)	n	x	n	n	+	n
COc1cccc(C2=NOC(C(=O)NCc3ccc(F)cc3)C2)c1 (stereo not given)	n	n	n	n	n	n
CSCCC(NC(=O)c1c(C)oc2c1CCCC2)C(=O)O (stereo not given)	n	n	n	n	n	n
Cc1cc(=O)oc2c(CN(C)Cc3ccccc3)c(O)ccc12	n	n	n	n	n	n
Cn1c(C(O)c2ccc3c(c2)OCO3)nc2ccccc21 (stereo not given)	n	77.4	n	n	n	n
C/C=C/C(=O)OCC(=O)Nc1ccc(SC(F)F)cc1	n	x	n	n	n	n
COc1ccc2nc(SCC(=O)Nc3ccc(S(=O)(=O)N4CCCC4)cc3)c(C#N)cc2c1	3.5	n	n	n	n	n
COc1cccc(-c2csc3nc[nH]c(=O)c23)c1	n	89	n	n	n	n
CCCn1c(SCC(=O)Nc2nc(C)cs2)nnc1-c1cccnc1	x	75	n	n	n	n
Cc1cc(C(F)(F)F)nc(SCc2ccc(C(=O)O)o2)n1	n	73	n	n	n	n
COc1cccc(CC2(CO)CCN(Cc3ccc4cccc(F)c4n3)CC2)c1	n	x	n	n	n	n
Cc1nn(-c2ccccc2C(=O)O)c(=O)c2ccccc12	n	n	n	n	n	n
CCn1c(CNC(=O)c2cccs2)nnc1SCC(=O)Nc1cc(Cl)ccc1C	n	n	n	n	n	n
COc1ccc(C2Nc3ccccc3C(=O)N2c2ccccc2)cc1CSc1ccccn1 (stereo not given)	n	n	n	n	n	n
CCCc1nc2ccccc2c2nc(N)nn12	n	87	n	n	n	n
COc1ccccc1Cn1cccc1C=O	n	x	n	n	+	n
CCCCn1c(=NC(=O)c2cccnc2)c(C(=O)OCC)cc2c(=O)n3ccccc3nc21	n	n	n	n	n	n
CC1=CC(C)C(CN(CCC[N+](C)(C)C)C(=O)Nc2ccccc2)C(C)C1 (stereo not given)	n	x	x	n	x	x
Nc1nc(-c2cccnc2)nn1C(=O)COc1ccccc1	n	n	n	n	n	n
Cc1cc(S(=O)(=O)NC2CCCCC2)c(C)s1	3.5	x	n	n	n	n
CC(C)N(Cc1nc(-c2ccccc2)no1)C(=O)C(C)(C)C	n	n	n	n	+	n
COc1ccc(N(CC(=O)Nc2nccs2)S(=O)(=O)c2c(C)[nH]c(=O)[nH]c2=O)cc1	n	79	n	n	n	n
SMILES	Insulin prom up	Insulin prom inh	PKD1 kinase inh	RBBP9 inh	Autophagy mod	Arbovirus inh
CCOC(=O)N1c2ccccc2Sc2ccccc21	n	x	n	n	n	n
O=C(Nc1ccc2c(c1)OCCO2)N1CCOCC1	n	78	n	n	n	n
COc1ccc(NC(=O)c2ccco2)cc1NC(=O)c1ccc(C)cc1	n	n	n	n	n	n
CCSc1nnc(NC(=O)CSc2nnc(Cc3cccn3C)n2-c2ccc(F)cc2)s1	n	x	n	n	n	33
COc1ccccc1-n1cccc1C=O	n	n	n	n	n	n
O=C(NC(Cc1ccc2c(c1)OCO2)C(=O)N1CCCC1C(=O)O)c1ccccc1 (stereo not given)	n	86.7	n	n	n	n
Nc1c(C(=O)Nc2ccc(S(=O)(=O)N3CCCC3)cc2)sc2nc3cc4c(cc3cc12)CCC4	n	n	n	n	+	n
CCOC(=O)c1sc2cc([N+](=O)[O-])cc(SCCO)c2c1N	n	n	n	n	+	n
CCOC(=O)c1c(C)[nH]c(C(=O)OCC(=O)Nc2cc(C)ccc2OC)c1C	n	n	n	n	+	n
Fc1cccc(-c2cc3nc4c(c(N5CCC6(CC5)OCCO6)n3n2)CCCC4)c1	n	n	n	n	+	n
CCN1CCN(c2cc(=O)n(Cc3ccc(F)cc3)c(=O)[nH]2)CC1	n	78	n	n	n	n
CCc1c(C)[nH]c2ccc(C)cc2c1=O	n	77	n	n	n	n
COc1cccc(NC(=S)NN2CCN(C)CC2)c1	n	n	n	n	n	n
C/C(N)=C(/C#N)C(=O)CSc1cc(C)c2cc(C)cc(C)c2n1	n	x	n	n	+	n
CCOc1ccc(N(CC(=O)Nc2ccc(OC)cc2)S(=O)(=O)c2c(C)[nH]c(=O)[nH]c2=O)cc1	n	n	n	n	n	n
O=C(c1ccc(Cl)cc1)C1C2C(=O)N(c3ccccc3)C(=O)C2C2CCCN21 (stereo not given)	n	n	n	n	n	n
Cc1nc2nc(C)c(CCC(=O)N3CCN(c4ccccn4)CC3)c(C)n2n1	n	x	n	n	n	n
COCCn1c(SCC(=O)Nc2ccc(C)cc2C)nc2c(oc3ccccc32)c1=O	n	n	n	n	+	n
Cn1cccc1Cc1nnc(SCC(=O)Nc2ccc(F)cc2)n1-c1ccc(F)cc1	n	x	n	n	x	n
CCOC(=O)c1[nH]c(C)c(C(=O)Nc2ccccc2F)c1C	n	n	n	n	+	n
OCCNc1nc(Nc2ccc(Br)cc2)nc2ccccc12	n	n	n	n	n	n
CCCCCN1N=C(C)CC1=O	n	66.7	n	n	n	n
Cc1ccc2nc(-c3cccs3)oc(=O)c2c1	n	n	n	n	n	n
Cc1cc(=O)[nH]c(SCC(=O)Nc2nnc(SCc3ccccc3)s2)n1	n	n	n	n	n	n
FC(F)(F)c1ccc(Oc2ccc3ccccc3c2Br)nc1	n	x	n	n	n	35
SMILES	Insulin prom up	Insulin prom inh	PKD1 kinase inh	RBBP9 inh	Autophagy mod	Arbovirus inh
COC(=O)c1c(NC(=O)CN2CCC3(O)CCCCC3C2c2cc(OC)ccc2OC)sc(C)c1C (stereo not given)	n	64	n	n	n	n
CC1CCN(S(=O)(=O)N2CCC(C(=O)NCc3cccs3)CC2)CC1	n	x	n	n	+	n
Cc1ccc(S(=O)(=O)N/N=C/c2ccc(O)c(O)c2)cc1[N+](=O)[O-]	n	x	n	n	n	n
O=C(Cn1nnc(-c2cccc(C(F)(F)F)c2)n1)NC1CCCC1	n	x	n	n	n	n
CCOc1ccc(NC(=O)C2CCC(C)(C(=O)O)C2(C)C)cc1 (stereo not given)	3.6	x	n	n	n	n
Nc1cc(=O)[nH]n1C1CCCC1	n	x	n	n	n	n
CC(C)CN(CC(C)C)S(=O)(=O)N1CCC(C(=O)NCc2cccs2)CC1	n	n	n	n	n	n
